Assay results gathered from unrelated publications.
Compare with care: the assays were run in different laboratories.
Cell line: PANC-1
Read-out: cell growth or viability

`COc1ccc(C(=O)O[C@@H]2CN3Cc4c(cc5c(c4OC)OCO5)[C@@]24C=C[C@H](OC)C[C@@H]34)cc1` has an IC50 of over 10 µM (WST-1).
The IC50 of `CC(=O)c1ccc(N=Nc2c(C(=O)O)cc(O)c(O)c2O)cc1` is reported as 12.7 µM (MTT).
`Cc1ccc2[nH]c(=O)c3cc(C(=O)NCCCN(C)Cc4ccccc4)sc3c2c1` gave an IC50 of 16.8 µM (MTT; 24 h).
For `CC(C)C[C@H](NC(=O)[C@H](Cc1ccccc1)NC(=O)c1cnccn1)B(O)O`, the IC50 was 0.01 µM (ATP luminescence).
With `COc1c2c(cc3c1OCO3)[C@]13C=C[C@H](OC)C[C@H]1N(C2)C[C@H]3OC(=O)c1cccc(C)c1` the IC50 was over 10 µM (WST-1).
`O=C(O)c1cc(O)c(O)c(O)c1` has an IC50 of 17.9 µM (MTT).
`CNc1ncc2cc(-c3ccc(-c4cccc(C)n4)cc3Cl)c(=O)n(C[C@H]3OC[C@H](N)CO3)c2n1` has an IC50 of 23.2 µM (MTT; 24 h).
The IC50 of `COc1cccc2c1C(=O)c1c(O)c3c(c(O)c1C2=O)C[C@@](O)(C(=O)CO)C[C@@H]3O[C@H]1C[C@H](N)[C@H](O)[C@H](C)O1` is reported as 0.53 µM (WST-1; 72 h).
`O=C(O)/C=C/c1ccc(O)c(O)c1` has an IC50 of 4.1 µM (MTT).
With `Cc1ncsc1-c1ccc(CNC(=O)[C@@H]2C[C@@H](O)CN2C(=O)[C@@H](NC(=O)CCCCCCCCCCCC(=O)NCCCCC#Cc2cccc(-c3nn(-c4nc(C(=O)O)cs4)c(CC4CC4)c3Cc3ccc(S(N)(=O)=O)cc3)c2)C(C)(C)C)cc1` the GI50 was 16.1 µM (CCK-8; 72 h).
For `COc1cc(Nc2nccc(-c3cnn4nc(OC)ccc34)n2)cc(C(F)(F)F)c1`, the IC50 was 0.76 µM (ATP luminescence).
`CC(=O)c1ccc(/N=N/c2cc(/C=C/C(=O)O)ccc2O)cc1` gave an IC50 of over 50 µM (MTT).
`CCN(CC)CCCC(C)Nc1cnc(C(=O)Nc2cc(F)cc3cccnc23)cn1` (centres unmarked) has an IC50 of 7.2 µM (MTT).
The IC50 of `COc1cccc(C(=O)O[C@@H]2CN3Cc4c(cc5c(c4OC)OCO5)[C@@]24C=C[C@H](OC)C[C@@H]34)c1` is reported as 8.7 µM (WST-1).
